Consider one compound from ChEMBL document CHEMBL4480411, “Discovery of Second Generation RORγ Inhibitors Composed of an Azole Scaffold” (J Med Chem, 2019).

A short description of data set [1]: Total body clearance in CD(SD) rat at 1 mg/kg, iv. It is filed as ADME, organism-based. As to conditions: in vivo.
Data set [2] in a line: AUC in CD(SD) rat at 3 mg/kg, po. It is filed as ADME, organism-based. The note with it: in vivo.
In the next data set the target is Cytochrome P450 2C9 (Homo sapiens, UniProt P11712). In words: Time-dependent inhibition of human CYP2C9. It is filed as ADME.
Data set [3] can be described thus: Stability in human liver microsomes assessed as compound remaining after 60 mins. Format: ADME, Microsome. The note with it: read-out: Stability. A digest of the protocol:
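Human liver microsomes incubated with compound for 60 minutes; value reported as % of compound remaining.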

Data set [4] can be described thus: Terminal half life in CD(SD) rat at 1 mg/kg, iv. As to conditions: in vivo, read-out: beta t1/2 (converted). Format: ADME, organism-based.
The target in data set [5] is T1, Peroxisome proliferator-activated receptor delta (Homo sapiens, UniProt Q03181).
T1 sequence (Q03181 whole entry): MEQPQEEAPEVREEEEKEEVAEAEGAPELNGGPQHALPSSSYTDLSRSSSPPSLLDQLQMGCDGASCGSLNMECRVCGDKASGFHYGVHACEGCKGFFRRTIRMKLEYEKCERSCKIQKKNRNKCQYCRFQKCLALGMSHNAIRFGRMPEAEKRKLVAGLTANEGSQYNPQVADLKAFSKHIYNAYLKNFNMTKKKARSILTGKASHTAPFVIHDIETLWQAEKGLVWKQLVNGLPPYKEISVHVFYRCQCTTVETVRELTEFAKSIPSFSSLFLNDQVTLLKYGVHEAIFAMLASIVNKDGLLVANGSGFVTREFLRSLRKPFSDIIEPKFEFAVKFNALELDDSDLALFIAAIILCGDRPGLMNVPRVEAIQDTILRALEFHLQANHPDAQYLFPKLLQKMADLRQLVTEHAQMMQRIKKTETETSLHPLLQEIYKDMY
In words: Inhibition of GAL4-fused human PPARdelta transcriptional activity expressed in CHOK1 cells after 2 days by luciferase reporter gene assay. It is filed as cell-based. Background: Reporter assays use an easily measured gene product as a stand-in for the process of interest.

For a further data set, the target named is Cytochrome P450 3A4 (Homo sapiens, UniProt P08684). In words: Time-dependent inhibition of human CYP3A4 using testosterone as substrate. It is filed as ADME.
Another data set deals with T2, Retinoid X receptor (Homo sapiens, UniProt P28702+P48443+P19793).
T2 sequence (P28702 whole entry): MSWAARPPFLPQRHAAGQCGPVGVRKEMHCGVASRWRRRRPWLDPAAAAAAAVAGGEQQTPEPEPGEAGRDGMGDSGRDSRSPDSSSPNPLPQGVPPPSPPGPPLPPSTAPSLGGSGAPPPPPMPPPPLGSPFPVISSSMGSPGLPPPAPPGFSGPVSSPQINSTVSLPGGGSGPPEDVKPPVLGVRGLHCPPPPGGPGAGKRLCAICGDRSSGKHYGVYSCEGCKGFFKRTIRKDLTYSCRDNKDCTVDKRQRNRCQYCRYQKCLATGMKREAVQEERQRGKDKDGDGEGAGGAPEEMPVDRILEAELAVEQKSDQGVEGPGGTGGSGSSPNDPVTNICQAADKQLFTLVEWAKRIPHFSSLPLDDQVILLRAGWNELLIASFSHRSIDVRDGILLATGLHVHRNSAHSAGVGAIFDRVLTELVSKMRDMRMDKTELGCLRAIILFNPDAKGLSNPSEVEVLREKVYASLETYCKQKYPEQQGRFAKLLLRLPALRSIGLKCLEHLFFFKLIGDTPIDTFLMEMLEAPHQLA
T2 sequence (P48443 whole entry): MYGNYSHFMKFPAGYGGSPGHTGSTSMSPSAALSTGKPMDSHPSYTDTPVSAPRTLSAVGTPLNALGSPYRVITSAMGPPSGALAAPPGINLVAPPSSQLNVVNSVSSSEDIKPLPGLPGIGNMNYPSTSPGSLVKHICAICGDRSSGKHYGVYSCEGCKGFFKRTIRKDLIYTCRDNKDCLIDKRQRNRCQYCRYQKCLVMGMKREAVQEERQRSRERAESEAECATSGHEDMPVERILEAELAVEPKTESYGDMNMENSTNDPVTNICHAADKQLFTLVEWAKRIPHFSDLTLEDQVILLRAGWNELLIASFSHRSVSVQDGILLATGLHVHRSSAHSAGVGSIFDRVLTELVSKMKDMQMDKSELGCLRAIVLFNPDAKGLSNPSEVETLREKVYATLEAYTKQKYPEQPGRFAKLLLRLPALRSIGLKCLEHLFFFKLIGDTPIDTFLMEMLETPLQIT
T2 sequence (P19793 whole entry): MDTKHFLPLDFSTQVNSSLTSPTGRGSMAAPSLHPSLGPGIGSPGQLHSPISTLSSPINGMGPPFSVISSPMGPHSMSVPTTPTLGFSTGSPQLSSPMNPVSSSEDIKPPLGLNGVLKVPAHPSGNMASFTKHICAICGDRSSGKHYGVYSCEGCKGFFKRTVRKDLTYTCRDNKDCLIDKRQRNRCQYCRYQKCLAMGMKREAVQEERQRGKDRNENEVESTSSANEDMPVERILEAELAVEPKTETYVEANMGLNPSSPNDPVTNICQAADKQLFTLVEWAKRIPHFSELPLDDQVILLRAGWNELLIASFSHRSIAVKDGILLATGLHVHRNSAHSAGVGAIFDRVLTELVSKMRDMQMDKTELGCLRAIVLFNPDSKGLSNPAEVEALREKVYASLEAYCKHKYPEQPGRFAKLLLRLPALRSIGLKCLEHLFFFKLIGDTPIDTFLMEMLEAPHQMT
In words: Inhibition of GAL4-fused human RXR transcriptional activity expressed in CHOK1 cells after 2 days by luciferase reporter gene assay. It is filed as cell-based.

The subject of the next data set is Mus musculus. Kind of data set: Anti-inflammatory activity in orally dosed C57BL/6 mouse model of MOG (35 to 55 residues)/pertussis toxin/anti-CD3 antibody-induced experimental allergic encephalomyelitis assessed as inhibition of IL17 production measured 8 hrs after post dose by ELISA. It is filed as functional. The gist of the method: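 Female C57BL/6 mice immunized subcutaneously at two back sites (75 μg MOG35–55 per site; peptide at 3 mg/mL in D-PBS emulsified 1:1 with complete Freund's adjuvant), plus intraperitoneal pertussis toxin 0.2 μg on days 1 and 3. Day 5: anti-CD3 1 μg i.v. Oral dosing 3 h or 8 h before anti-CD3, 5 mice/group. Blood taken 2 h post-anti-CD3; plasma IL-17A measured by ELISA.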

Cytochrome P450 3A4, sequence (P08684 whole entry): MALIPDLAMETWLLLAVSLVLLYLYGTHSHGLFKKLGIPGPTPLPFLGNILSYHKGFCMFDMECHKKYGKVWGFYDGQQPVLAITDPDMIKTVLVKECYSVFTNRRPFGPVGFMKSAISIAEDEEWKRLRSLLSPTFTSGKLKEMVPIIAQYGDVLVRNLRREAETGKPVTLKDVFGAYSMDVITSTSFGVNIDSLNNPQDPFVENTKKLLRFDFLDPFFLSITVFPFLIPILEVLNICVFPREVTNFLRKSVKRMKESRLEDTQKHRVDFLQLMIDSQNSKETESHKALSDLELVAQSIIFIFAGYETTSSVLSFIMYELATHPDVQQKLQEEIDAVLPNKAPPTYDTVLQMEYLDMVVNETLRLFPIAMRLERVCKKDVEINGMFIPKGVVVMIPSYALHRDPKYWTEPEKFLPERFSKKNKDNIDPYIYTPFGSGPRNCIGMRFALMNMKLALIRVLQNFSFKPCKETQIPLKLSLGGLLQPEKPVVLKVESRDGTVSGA
Cytochrome P450 2C9, sequence (P11712 whole entry): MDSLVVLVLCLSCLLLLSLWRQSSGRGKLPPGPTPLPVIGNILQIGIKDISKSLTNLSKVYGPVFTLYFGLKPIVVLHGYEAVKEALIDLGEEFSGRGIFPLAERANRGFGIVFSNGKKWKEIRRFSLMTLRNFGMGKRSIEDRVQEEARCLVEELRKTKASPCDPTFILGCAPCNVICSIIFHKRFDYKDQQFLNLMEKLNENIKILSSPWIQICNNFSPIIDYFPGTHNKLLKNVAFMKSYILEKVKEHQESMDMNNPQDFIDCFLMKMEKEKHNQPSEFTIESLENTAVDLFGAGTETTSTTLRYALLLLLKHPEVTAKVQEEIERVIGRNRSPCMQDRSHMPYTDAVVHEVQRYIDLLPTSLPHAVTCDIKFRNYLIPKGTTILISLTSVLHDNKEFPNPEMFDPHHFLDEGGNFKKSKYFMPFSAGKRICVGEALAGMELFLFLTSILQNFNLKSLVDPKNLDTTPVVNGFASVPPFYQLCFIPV

In the case of `CC(C)(C)Cc1cc(-c2onc([C@@H](CCC(=O)[O-])CC(=O)Nc3ccc(Cl)cc3Cl)c2C2CC2)no1.[Na+]`, the clearance in [1] was 4.17 mL/min/kg. The compound further came in with an AUC in [2] of 15 µM·h. Further, the IC50 against Cytochrome P450 2C9 and on Cytochrome P450 3A4 was more than 50 µM throughout. Besides, the remaining at 1 h in data set [3] came to 96%. Also, in [4], the half-life is 4.2 h. In addition, the EC50 (in [5]; at Retinoid X receptor) was more than 20 µM each time. In the data set with Mus musculus, the Activity entry is “Dose-dependent effect”. In addition, in the data set on Mus musculus (C57BL/6, po), the ED50 was found to be 3 mg/kg.

The clearance is the rate of elimination divided by the concentration. Read a low clearance as a low capacity for elimination. For orientation: AUC means concentration integrated over time. A word on the IC50: it is the concentration needed to halve the response being measured. A low value points to higher potency. For orientation: EC50 means the concentration needed to bring the measured effect to its halfway point. Higher therefore signals lower potency in that assay. For orientation: ED50 means the midpoint of the dose-response relation.
